Here are results for one compound from ChEMBL document CHEMBL4477178, “Biflorin, Isolated from the Flower Buds of Syzygium aromaticum L., Suppresses LPS-Induced Inflammatory Mediators via STAT1 Inactivation in Macrophages and Protects Mice from Endotoxin Shock” (J Nat Prod, 2016).

Each structure is given as a SMILES string. Activity calls are given as the source filed them. The calls are words filed in the database; no cut-off is given here.

In series [1] the test system is RAW264.7. As to the kind of experiment: Cytotoxicity against mouse RAW264.7 cells assessed as cell viability at 60 uM after 24 hrs by MTT assay in presence of LPS. As to conditions: raw264.7, 24 h. Format: cell-based. Summed up:
(§1)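 RAW 264.7 seeded at 1 × 10^5 cells/mL, grown overnight, exposed 24 h with or without LPS; MTT (5 mg/mL stock in PBS) added 4 h at 37 °C, formazan dissolved in DMSO, absorbance at 540 nm.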

Series [2] deals with RAW264.7. As to the kind of experiment: Antiinflammatory activity in mouse RAW264.7 cells assessed as inhibition of LPS-induced PGE2 production preincubated for 1 hr followed by LPS challenge for 24 hrs by ELISA method. In kind it is functional, cell-based. A digest of the protocol: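 RAW 264.7 cells in DMEM with 10% FBS, plated at 2 × 10^5 cells/mL and incubated overnight. Pretreated with compound (15, 30 or 60 μM) for 1 h, then LPS 10 ng/mL for 24 h. PGE2 measured by competitive colorimetric ELISA, TNF-α and IL-6 by ELISA, in diluted medium. NS-398 3 μM as positive control for PGE2. Mean ± SD, three independent experiments; IC50 given for PGE2.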

Series [3] concerns the target Signal transducer and activator of transcription 3 (Mus musculus) (UniProt P42227). As to the kind of experiment: Inhibition of LPS-induced STAT3 phosphorylation at Y705 in mouse RAW264.7 cells at 15 to 60 uM preincubated for 1 hr followed by LPS challenge for 120 mins by Western blot analysis. In kind it is cell-based. A digest of the protocol:
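RAW 264.7 pretreated 1 h at 15, 30 or 60 μM, then LPS 10 ng/mL: 120 min for p-STAT1 Y701, 15 min for p-STAT1 S727, 120 min for p-STAT3 Y705. Western blot with phospho-specific and total STAT1/STAT3 antibodies, β-actin control; three independent experiments.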
A general note: In western blotting, separated proteins are transferred to a membrane and probed.

The subject of series [4] is RAW264.7. As to the kind of experiment: Antiinflammatory activity in mouse RAW264.7 cells assessed as inhibition of LPS-induced iNOS mRNA expression at 60 uM after 2 to 12 hrs by qRT-PCR method. Format: functional, cell-based. Summed up: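 RAW 264.7 stimulated with LPS 10 ng/mL with or without 60 μM for 2, 4, 6 and 12 h. Total RNA (1 μg) reverse-transcribed with MuLV RT and random primer; SYBR green real-time qPCR with gene-specific primers, triplicate Ct normalized to β-actin. Mean ± SD, three independent experiments.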
Background: Quantitative PCR measures a nucleic acid by following its amplification.

For series [5], the target named is MAP kinase p38 (Mus musculus) (UniProt P47811+O08911+Q9WUI1+Q9Z1B7). As to the kind of experiment: Inhibition of LPS-induced p38 MAPK phosphorylation in mouse RAW264.7 cells preincubated for 1 hr followed by LPS challenge for 30 mins by Western blot analysis. In kind it is cell-based. Summed up:
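RAW 264.7 pretreated 1 h at 15, 30 or 60 μM, then LPS 10 ng/mL for 30 min. Lysates Western-blotted for p-p38, p38, p-JNK, JNK, p-ERK, ERK with β-actin control; ECL, densitometry. Three independent experiments.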

The next series concerns Peritoneal macrophage. Kind of series: Antiinflammatory activity in C57BL/6 mouse peritoneal macrophages assessed as inhibition of LPS-induced TNF-alpha production at 60 uM preincubated for 1 hr followed by LPS challenge for 48 hrs by ELISA method. Conditions: C57BL/6, Peritoneal macrophage. In kind it is functional.
The subject of series [6] is Rattus norvegicus. Kind of series: Antiinflammatory activity in Sprague-Dawley rat assessed as inhibition of croton oil-induced inflammatory cell infiltration at 10 mg/kg, ip administered 1 hr before croton oil challenge measured after 3 hrs by hematoxylin and eosin staining based assay. In kind it is functional, organism-based. A digest of the protocol:
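SD male rats dosed i.p. (10 mg/kg) 1 h before topical croton oil (5% in acetone) on inner right ear; left ear got acetone only. At 3 h rats sacrificed, 6 mm ear punches taken, fixed in 4% paraformaldehyde overnight, paraffin-embedded, H&E-stained for edema and inflammatory cell infiltrate; seven animals per group.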

Series [7] deals with RAW264.7. Kind of series: Antiinflammatory activity in mouse RAW264.7 cells assessed as inhibition of LPS-induced COX-2 promoter activity at 60 uM preincubated for 1 hr followed by LPS challenge for 6 to 12 hrs by reporter gene assay. Format: functional, cell-based. A digest of the protocol: (§2)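 RAW 264.7 transiently cotransfected with promoter-luciferase construct (pGL3-iNOS, pGL3-COX-2 or pTNF-α-luc) plus phRL-TK internal control; 6 h after transfection pretreated 1 h with 60 μM, then LPS 10 ng/mL for 6 or 12 h. Cells washed in cold PBS, lysed, luciferase read. Mean ± SD, three independent experiments.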

Series [8] concerns RAW264.7. As to the kind of experiment: Cytotoxicity against mouse RAW264.7 cells assessed as decrease in cell viability after 24 hrs by MTT assay. In kind it is cell-based. Conditions: RAW264.7, 24 h. A digest of the protocol: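 RAW 264.7 cells seeded at 1 × 10^5 cells/mL in DMEM with 10% FBS and incubated overnight. Exposed to compound (0−400 μM) for 24 h, with or without LPS. MTT added for 4 h at 37 °C, formazan dissolved in DMSO, absorbance read at 540 nm; IC50 derived.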
Background: Tetrazolium assays rely on reduction of a dye to a coloured formazan, in cell work by metabolically active cells.

The target of series [9] is Transcription factor Jun (Mus musculus) (UniProt P05627). As to the kind of experiment: Inhibition of LPS-induced AP-1 activity in mouse RAW264.7 cells at 15 to 60 uM preincubated for 1 hr followed by LPS challenge for 12 hrs by luciferase reporter gene assay. Format: cell-based.
The subject of series [10] is Rattus norvegicus. Kind of series: Antiinflammatory activity in Sprague-Dawley rat assessed as reduction in carrageenan induced paw edema at 15 mg/kg, ip administered 1 hr before carrageenan challenge measured at 3 hrs post challenge relative to control. In kind it is functional. A digest of the protocol:
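SD rats given compound i.p. (5, 10 or 15 mg/kg) 1 h before subplantar injection of 1% carrageenan in saline (0.1 mL) into the right hind paw. Paw volume measured by plethysmometer at 1, 3 and 5 h. Edema compared with the carrageenan-only group; seven rats per group.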

Series [11] relates to Mus musculus. As to the kind of experiment: In vivo inhibition of LPS-induced STAT1 phosphorylation at S727 in C57BL/6 mouse liver at 10 mg/kg, ip pretreated for 1 hr followed by LPS challenge for 6 hrs by Western blot analysis. Format: functional, organism-based. A digest of the protocol:
(§3)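 Male C57BL/6 mice given 10 mg/kg i.p. or vehicle 1 h before LPS (Salmonella enterica, 25 mg/kg i.p.); liver collected 6 h after LPS, frozen at −80 °C. Liver mRNA by SYBR qRT-PCR normalized to β-actin; protein by Western blot for p-STAT1 (Y701, S727). Eight mice per group; mean ± SD.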

Series [12] relates to Mus musculus. As to the kind of experiment: Inhibition of LPS-induced iNOS mRNA expression in C57BL/6 mouse liver at 10 mg/kg, ip pretreated for 1 hr followed by LPS challenge for 6 hrs by qRT-PCR method. In kind it is functional, organism-based. Summed up: as §3
Series [13] concerns RAW264.7. As to the kind of experiment: Antiinflammatory activity in mouse RAW264.7 cells assessed as inhibition of LPS-induced iNOS promoter activity at 60 uM preincubated for 1 hr followed by LPS challenge for 6 to 12 hrs by reporter gene assay. Format: functional, cell-based. Summed up:
as §2

Series [14] relates to RAW264.7. As to the kind of experiment: Cytotoxicity against mouse RAW264.7 cells assessed as cell viability at 60 uM after 24 hrs by MTT assay in absence of LPS. Conditions: raw264.7, 24 h. Format: cell-based. Summed up: as §1
Series [15] deals with Mus musculus. As to the kind of experiment: Inhibition of LPS-induced TNF-alpha mRNA expression in C57BL/6 mouse liver at 10 mg/kg, ip pretreated for 1 hr followed by LPS challenge for 6 hrs by qRT-PCR method. In kind it is functional, organism-based. A digest of the protocol: as §3

Signal transducer and activator of transcription 3 (Mus musculus), sequence (P42227 whole entry): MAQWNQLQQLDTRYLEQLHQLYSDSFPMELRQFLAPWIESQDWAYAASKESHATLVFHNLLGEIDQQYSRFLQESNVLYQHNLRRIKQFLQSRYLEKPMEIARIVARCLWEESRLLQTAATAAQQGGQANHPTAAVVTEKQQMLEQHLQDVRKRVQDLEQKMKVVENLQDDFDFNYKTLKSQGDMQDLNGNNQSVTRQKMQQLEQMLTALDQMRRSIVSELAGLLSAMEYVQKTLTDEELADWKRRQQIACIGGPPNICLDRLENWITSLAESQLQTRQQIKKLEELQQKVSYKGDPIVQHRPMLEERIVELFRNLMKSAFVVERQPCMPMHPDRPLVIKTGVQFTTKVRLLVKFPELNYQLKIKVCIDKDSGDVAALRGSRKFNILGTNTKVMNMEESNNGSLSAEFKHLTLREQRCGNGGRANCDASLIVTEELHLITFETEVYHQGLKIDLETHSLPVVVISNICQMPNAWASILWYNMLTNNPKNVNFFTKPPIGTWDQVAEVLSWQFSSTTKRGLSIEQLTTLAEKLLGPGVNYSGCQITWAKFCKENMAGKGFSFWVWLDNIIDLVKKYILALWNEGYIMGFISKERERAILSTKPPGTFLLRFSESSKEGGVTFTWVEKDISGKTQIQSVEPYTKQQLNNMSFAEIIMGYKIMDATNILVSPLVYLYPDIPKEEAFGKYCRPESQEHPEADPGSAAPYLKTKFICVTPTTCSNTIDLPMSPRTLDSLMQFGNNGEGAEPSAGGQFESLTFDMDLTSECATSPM
Transcription factor Jun (Mus musculus), sequence (P05627 whole entry): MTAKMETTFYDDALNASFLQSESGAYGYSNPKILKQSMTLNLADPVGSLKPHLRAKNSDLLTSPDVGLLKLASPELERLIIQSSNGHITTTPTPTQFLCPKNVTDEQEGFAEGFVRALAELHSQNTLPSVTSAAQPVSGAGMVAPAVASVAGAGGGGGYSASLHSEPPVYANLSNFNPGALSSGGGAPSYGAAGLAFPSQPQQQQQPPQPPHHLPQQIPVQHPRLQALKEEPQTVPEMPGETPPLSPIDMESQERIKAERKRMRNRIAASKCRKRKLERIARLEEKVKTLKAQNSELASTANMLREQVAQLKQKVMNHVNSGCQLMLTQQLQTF

In the case of `Cc1cc(=O)c2c(O)c([C@@H]3O[C@H](CO)[C@@H](O)[C@H](O)[C@H]3O)c(O)cc2o1` [BIFLORIN], the Activity result in the series on RAW264.7 [1] and in the series on RAW264.7 [14] was “Non-Toxic” in each case. Moreover, the IC50 (in general, the concentration needed to halve the response being measured) turned out to be 37.1 µM in the series with RAW264.7 [2] and 140 µM with RAW264.7 [8]. The inhibition entry (in series [3]; with RAW264.7 [4]; with Rattus norvegicus [6]; with RAW264.7 [7]; in the series on Mus musculus [11]; with Mus musculus [12]) was “Active” in each case. In addition, the inhibition entry with RAW264.7 [13] and with Mus musculus [15] was “Active” in each case. In series [5], the inhibition (usually how much of the control response was suppressed) is “Dose-dependent effect”. In addition, the inhibition at 60 µM with Peritoneal macrophage amounted to 77.5%. For the same compound, the inhibition result in series [9] was “inactive”. Also, the inhibition in vivo – broadly, how much of the control response was suppressed – at 15 mg/kg in the series on Rattus norvegicus [10] is 60%.
